Data: ChEMBL document CHEMBL2321795, “Solubility-driven optimization of (pyridin-3-yl) benzoxazinyl-oxazolidinones leading to a promising antibacterial agent” (J Med Chem, 2013)
Values after ≈ are worked out from the molar mass of the structure shown.

Tests used:
Type in all cases: functional
[1] = system: Staphylococcus aureus; assay: Antibacterial activity against methicillin-resistant Staphylococcus aureus after 16 hrs by NCCLS agar dilution method
Outline: (§1)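 Agar dilution MIC. Stocks were 320 μg/mL in 50% aqueous DMSO, 2-fold serially diluted in sterile water, then diluted 10-fold into Mueller–Hinton agar to give 16–0.03125 μg/mL final. Organisms were grown in MH broth at 35 °C for 8 h and adjusted to 0.5 McFarland. They were spotted onto drug-containing plates with a multipoint inoculator and incubated at 35 °C for 16 h. Linezolid was the positive control.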

[2] = system: Staphylococcus epidermidis; assay: Antibacterial activity against linezolid-resistant Staphylococcus epidermidis after 16 hrs by NCCLS agar dilution method; outline: as §1
[3] = system: Enterococcus faecalis; assay: Antibacterial activity against Enterococcus faecalis after 16 hrs by NCCLS agar dilution method
Outline: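 Agar dilution MIC per NCCLS, 6 E. faecalis strains. Stock was 320 μg/mL in 50% water/DMSO, serially 2-fold diluted in sterile water, then 10-fold into Mueller–Hinton agar to give 16–0.03125 μg/mL final. Inocula came from MH broth cultures grown 8 h at 35 °C, adjusted to 0.5 McFarland and spotted by multipoint inoculator. Plates were read after 16 h at 35 °C.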

[4] = system: Enterococcus faecalis; assay: Antibacterial activity against linezolid-resistant Enterococcus faecalis after 16 hrs by NCCLS agar dilution method; outline: as §1
[5] = system: Staphylococcus aureus; assay: Antibacterial activity against methicillin-sensitive Staphylococcus aureus after 16 hrs by NCCLS agar dilution method; outline: as §1
[6] = system: Streptococcus pneumoniae; assay: Antibacterial activity against penicillin-resistant Streptococcus pneumoniae after 16 hrs by NCCLS agar dilution method; outline: as §1
[7] = system: Staphylococcus epidermidis; assay: Antibacterial activity against methicillin-resistant Staphylococcus epidermidis after 16 hrs by NCCLS agar dilution method; outline: as §1
[8] = system: Staphylococcus aureus; assay: Antibacterial activity against Staphylococcus aureus ATCC 29213 after 16 hrs by NCCLS agar dilution method; conditions: ATCC 29213, 16 h; outline: as §1
[9] = system: Staphylococcus epidermidis; assay: Antibacterial activity against methicillin-sensitive Staphylococcus epidermidis after 16 hrs by NCCLS agar dilution method; outline: as §1
[10] = system: Staphylococcus aureus; assay: Antibacterial activity against linezolid-resistant Staphylococcus aureus after 16 hrs by NCCLS agar dilution method; outline: as §1
[11] = system: Enterococcus faecium; assay: Antibacterial activity against linezolid-resistant Enterococcus faecium after 16 hrs by NCCLS agar dilution method; outline: as §1

SMILES | MIC [1] | MIC [2] | MIC [3] | MIC [4] | MIC [5] | MIC [6] | MIC [7] | MIC [8] | MIC [9] | MIC [10] | MIC [11]
O=C1OCCN1c1ccc(-c2ccc3c(c2)OC[C@H]2[C@H](CO)OC(=O)N32)cn1 | 0.5 µg/mL (≈ 1.3 µM) | 2 µg/mL (≈ 5.22 µM) | 1 µg/mL (≈ 2.61 µM) | 4 µg/mL (≈ 10.4 µM) | 0.5 µg/mL (≈ 1.3 µM) | 0.5 µg/mL (≈ 1.3 µM) | 0.5 µg/mL (≈ 1.3 µM) | 0.5 µg/mL (≈ 1.3 µM) | 0.5 µg/mL (≈ 1.3 µM) | 16 µg/mL (≈ 41.7 µM) | 4 µg/mL (≈ 10.4 µM)
NCc1ccc(-c2ccc3c(c2)OC[C@H]2[C@H](CO)OC(=O)N32)cn1 | 2 µg/mL (≈ 6.11 µM) | – | 4 µg/mL (≈ 12.2 µM) | – | 2 µg/mL (≈ 6.11 µM) | 4 µg/mL (≈ 12.2 µM) | 0.5 µg/mL (≈ 1.53 µM) | – | 1 µg/mL (≈ 3.05 µM) | – | –
O=C1O[C@@H](CO)[C@@H]2COc3cc(-c4ccc(N5C[C@@H]6CCCN[C@@H]6C5)nc4)ccc3N12 | 8 µg/mL (≈ 18.9 µM) | – | 16 µg/mL (≈ 37.9 µM) | – | 4 µg/mL (≈ 9.47 µM) | 8 µg/mL (≈ 18.9 µM) | 4 µg/mL (≈ 9.47 µM) | – | 4 µg/mL (≈ 9.47 µM) | – | –
CC(=O)c1ccc(-c2ccc3c(c2)OC[C@H]2[C@H](CO)OC(=O)N32)cn1 | 2 µg/mL (≈ 5.88 µM) | – | 2 µg/mL (≈ 5.88 µM) | – | 2 µg/mL (≈ 5.88 µM) | 8 µg/mL (≈ 23.5 µM) | 4 µg/mL (≈ 11.8 µM) | – | 4 µg/mL (≈ 11.8 µM) | – | –
O=C1O[C@@H](CO)[C@@H]2COc3cc(-c4ccc(Cn5cncn5)nc4)ccc3N12 | 0.5 µg/mL (≈ 1.32 µM) | 8 µg/mL (≈ 21.1 µM) | 1 µg/mL (≈ 2.64 µM) | 8 µg/mL (≈ 21.1 µM) | 0.5 µg/mL (≈ 1.32 µM) | 0.5 µg/mL (≈ 1.32 µM) | 0.5 µg/mL (≈ 1.32 µM) | 1 µg/mL (≈ 2.64 µM) | 0.5 µg/mL (≈ 1.32 µM) | 16 µg/mL (≈ 42.2 µM) | 8 µg/mL (≈ 21.1 µM)
CC(C)N1CC(c2ccc(-c3ccc4c(c3)OC[C@H]3[C@H](CO)OC(=O)N43)cn2)OC1=O (stereo partly specified) | 1 µg/mL (≈ 2.35 µM) | – | 1 µg/mL (≈ 2.35 µM) | – | 1 µg/mL (≈ 2.35 µM) | 2 µg/mL (≈ 4.7 µM) | 2 µg/mL (≈ 4.7 µM) | – | 1 µg/mL (≈ 2.35 µM) | – | –
O=C1O[C@@H](CO)[C@@H]2COc3cc(-c4ccc(C(O)C5CC5)nc4)ccc3N12 (stereo partly specified) | 1 µg/mL (≈ 2.71 µM) | – | 2 µg/mL (≈ 5.43 µM) | – | 1 µg/mL (≈ 2.71 µM) | 1 µg/mL (≈ 2.71 µM) | 1 µg/mL (≈ 2.71 µM) | – | 0.5 µg/mL (≈ 1.36 µM) | – | –
Cn1nnc(-c2ccc(-c3ccc(N4C[C@H](CO)OC4=O)cc3F)cn2)n1 [TEDIZOLID] | – | 2 µg/mL (≈ 5.4 µM) | – | 2 µg/mL (≈ 5.4 µM) | – | – | – | 0.25 µg/mL (≈ 0.675 µM) | – | 8 µg/mL (≈ 21.6 µM) | 2 µg/mL (≈ 5.4 µM)
CN1CCN(c2ccc(-c3ccc4c(c3)OC[C@H]3[C@H](CO)OC(=O)N43)cn2)C(=O)C1 | 2 µg/mL (≈ 4.87 µM) | – | 16 µg/mL (≈ 39 µM) | – | 2 µg/mL (≈ 4.87 µM) | 4 µg/mL (≈ 9.75 µM) | 2 µg/mL (≈ 4.87 µM) | – | 2 µg/mL (≈ 4.87 µM) | – | –
CC(C)(O)c1ccc(-c2ccc3c(c2)OC[C@H]2[C@H](CO)OC(=O)N32)cn1 | 1 µg/mL (≈ 2.81 µM) | – | 4 µg/mL (≈ 11.2 µM) | – | 1 µg/mL (≈ 2.81 µM) | 2 µg/mL (≈ 5.61 µM) | 2 µg/mL (≈ 5.61 µM) | – | 1 µg/mL (≈ 2.81 µM) | – | –
CN1CC(c2ccc(-c3ccc4c(c3)OC[C@H]3[C@H](CO)OC(=O)N43)cn2)OC1=O (stereo partly specified) | 0.5 µg/mL (≈ 1.26 µM) | – | 1 µg/mL (≈ 2.52 µM) | – | 0.5 µg/mL (≈ 1.26 µM) | 1 µg/mL (≈ 2.52 µM) | 0.5 µg/mL (≈ 1.26 µM) | – | 0.25 µg/mL (≈ 0.629 µM) | – | –
CCO/N=C(\C)c1ccc(-c2ccc3c(c2)OC[C@H]2[C@H](CO)OC(=O)N32)cn1 | – | – | > 32 µg/mL | – | > 32 µg/mL | > 32 µg/mL | – | – | > 32 µg/mL | – | –
Cc1cc(N2CCOC2=O)ncc1-c1ccc2c(c1)OC[C@H]1[C@H](CO)OC(=O)N21 | 0.5 µg/mL (≈ 1.26 µM) | – | 4 µg/mL (≈ 10.1 µM) | – | 0.5 µg/mL (≈ 1.26 µM) | 2 µg/mL (≈ 5.03 µM) | 1 µg/mL (≈ 2.52 µM) | – | 0.5 µg/mL (≈ 1.26 µM) | – | –
O=C1O[C@@H](CO)[C@@H]2COc3cc(-c4ccc(CO)nc4)ccc3N12 | 1 µg/mL (≈ 3.05 µM) | – | 4 µg/mL (≈ 12.2 µM) | – | 1 µg/mL (≈ 3.05 µM) | 2 µg/mL (≈ 6.09 µM) | 0.5 µg/mL (≈ 1.52 µM) | – | 0.5 µg/mL (≈ 1.52 µM) | – | –
Cn1nnc(-c2ccc(-c3ccc4c(c3)OC[C@H]3[C@H](CO)OC(=O)N43)cn2)n1 | 1 µg/mL (≈ 2.63 µM) | – | 4 µg/mL (≈ 10.5 µM) | – | 1 µg/mL (≈ 2.63 µM) | 1 µg/mL (≈ 2.63 µM) | 1 µg/mL (≈ 2.63 µM) | – | 1 µg/mL (≈ 2.63 µM) | – | –
O=C1O[C@@H](CO)CN1c1ccc(-c2ccc3c(c2)OC[C@H]2[C@H](CO)OC(=O)N32)cn1 | 0.5 µg/mL (≈ 1.21 µM) | – | 0.5 µg/mL (≈ 1.21 µM) | – | 0.5 µg/mL (≈ 1.21 µM) | 0.5 µg/mL (≈ 1.21 µM) | 0.5 µg/mL (≈ 1.21 µM) | – | 0.5 µg/mL (≈ 1.21 µM) | – | –
CC(C)N1CCN(c2ccc(-c3ccc4c(c3)OC[C@H]3[C@H](CO)OC(=O)N43)cn2)C(=O)C1 | 2 µg/mL (≈ 4.56 µM) | – | 16 µg/mL (≈ 36.5 µM) | – | 2 µg/mL (≈ 4.56 µM) | 4 µg/mL (≈ 9.12 µM) | 2 µg/mL (≈ 4.56 µM) | – | 2 µg/mL (≈ 4.56 µM) | – | –
O=C1COCCN1c1ccc(-c2ccc3c(c2)OC[C@H]2[C@H](CO)OC(=O)N32)cn1 | 1 µg/mL (≈ 2.52 µM) | – | 2 µg/mL (≈ 5.03 µM) | – | 2 µg/mL (≈ 5.03 µM) | 2 µg/mL (≈ 5.03 µM) | 2 µg/mL (≈ 5.03 µM) | – | 2 µg/mL (≈ 5.03 µM) | – | –
CN1CCC[C@H]2CN(c3ccc(-c4ccc5c(c4)OC[C@H]4[C@H](CO)OC(=O)N54)cn3)C[C@H]21 | 8 µg/mL (≈ 18.3 µM) | – | > 32 µg/mL | – | 8 µg/mL (≈ 18.3 µM) | > 32 µg/mL | 8 µg/mL (≈ 18.3 µM) | – | 4 µg/mL (≈ 9.16 µM) | – | –
